High-throughput results (PubChem)
Sampled rows, rich in hits. Any-hit rate of the full collection: about 0.93%.
HePTP inhibitor – inhibitors of human HePTP phosphatase; P35236; recombinant HePTP phosphatase activity, OD absorbance; inhibition, % at 20 µM; 110,000 tested, 0.64% active; AID 521; in the data active means inhibition above about 50%;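 further: plate controls were vehicle for no effect and reference inhibitor for full effect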
JNK3 inh – blocks human JNK3 kinase activity | P53779 | purified JNK3 kinase activity, HTS | inhibition, % at 8 µM | 60,000 tested, 0.61% active | AID 746; in the data active means inhibition above about 17%;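 further: 0% = DMSO and 100% = reference inhibitor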
Target sequence (P53779 whole entry, looked up): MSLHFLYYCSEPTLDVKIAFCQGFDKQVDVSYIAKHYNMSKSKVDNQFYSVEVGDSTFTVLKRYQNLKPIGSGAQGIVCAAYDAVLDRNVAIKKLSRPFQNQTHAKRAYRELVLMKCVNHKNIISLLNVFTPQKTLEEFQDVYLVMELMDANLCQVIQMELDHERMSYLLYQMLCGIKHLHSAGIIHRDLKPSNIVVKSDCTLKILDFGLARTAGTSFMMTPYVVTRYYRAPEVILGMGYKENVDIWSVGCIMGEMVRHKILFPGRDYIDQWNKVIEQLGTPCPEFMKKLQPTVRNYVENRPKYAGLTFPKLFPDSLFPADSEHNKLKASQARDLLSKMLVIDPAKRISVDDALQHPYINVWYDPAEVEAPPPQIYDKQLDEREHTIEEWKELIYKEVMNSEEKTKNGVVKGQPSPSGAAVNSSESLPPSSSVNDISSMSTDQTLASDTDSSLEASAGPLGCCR
HEK293 NFkB inh – lowers PMA/ionomycin-induced NF-kB signal in HEK293 cells | HEK-293 NF-kB luciferase reporter, luminescence | inhibition, % at 3 µM | 62,000 tested, 0.21% active | AID 465;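 active means inhibition above the mean of all tested compounds plus 3 SD, cut at about 40% in these data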;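 further: 0% = stimulated DMSO wells and 100% = 10 µM reference inhibitor 5653914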
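System: NF-kB luciferase reporter HEK-293 cells | Replication: Single test | Control set: DMSO vs reference inhibitor | Evaluation: % inhibition | Schedule: 1 h pretreatment, 16 h stimulation, 37 °C | Probe or stimulus: PMA with ionomycin | Compound dosing: One dose, 3 µM | Detection: Luciferase luminescence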
MMP13 inh – inhibitors of human MMP13; P45452; MMP-13 fTHP FRET cleavage, Mca fluorescence; inhibition, % at 4 µM; 65,000 tested, 0.07% active; AID 570;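 active means inhibition above the mean of compound-free control plate wells plus 3 SD, cut at about 14% in these data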;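 further: 0% = DMSO wells and 100% = wells with reference MMP-13 inhibitor after basal subtraction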
An asterisk follows results filed as active; ! = not active in a repeat.

Screening Cc1ccc2c(c1)c(N=Nc1nnc3c(n1)[nH]c1ccccc13)c(O)n2C returned HePTP inhibitor 86.9*.
O=C(/C=C/c1ccco1)Nc1cc(Cl)cc(Cl)c1 was read as HePTP inhibitor 38.6.
For O=C1N=c2ccccc2=C1c1sc(=S)n(-c2ccc(C(=O)O)cc2)c1O the results were HePTP inhibitor 100.0*.
`COc1ccc(C(=O)NN=C2CCN(Cc3ccccc3)CC2)cc1OC` gave HePTP inhibitor 8.3.
For Cc1cccc(-n2ncc3c(NCc4cccs4)ncnc32)c1 the results were HePTP inhibitor 6.3, JNK3 inh 22.3*, HEK293 NFkB inh -13.0 and MMP13 inh -8.4.
Screening COc1ccc(C2C(C(C)=O)=C(C)N=c3s/c(=C\c4cc(C)n(C)c4C)c(=O)n32)c(OC)c1 (centres undefined) returned HePTP inhibitor 11.3, JNK3 inh -4.2, HEK293 NFkB inh 15.5 and MMP13 inh 18.3*.
For Cc1c(C(=O)NC2CCCCCC2)cccc1[N+](=O)[O-] the results were HePTP inhibitor -2.0.
For CCN1C(=O)/C(=C/c2c(Cl)cccc2Cl)SC1=S the results were HePTP inhibitor 8.4.
`COc1cc(-c2nc(-c3ccccc3)c(-c3ccc([N+](=O)[O-])cc3)[nH]2)cc(OC)c1O` gave HePTP inhibitor -18.3.
Screening Clc1ccc(-c2ccc(-c3nn4c(-c5ccco5)nnc4s3)o2)cc1 returned HePTP inhibitor 13.7, JNK3 inh 9.3, HEK293 NFkB inh 3.5 and MMP13 inh -25.7.
For O=C(c1cccc([N+](=O)[O-])c1)c1ccc2c(c1)C(=O)N(c1ccccc1C(=O)O)C2=O the results were HePTP inhibitor -2.8.
For O=C(CN1C(=O)/C(=C/c2ccccc2)SC1=S)Nc1cccc(Br)c1 the results were HePTP inhibitor 5.8.
`Cc1ccc(C=C2C(=O)NC(=S)N(c3ccccc3Cl)C2=O)o1` gave HePTP inhibitor 65.1*.
CCOC(=O)C1=C(C)NC(=O)NC1c1ccsc1 (centres undefined) was read as HePTP inhibitor 103.9*.
`CC1(C)Cc2c(sc(NC(=O)C3(c4ccccc4)CCCC3)c2C#N)CO1` gave HePTP inhibitor 105.5*.
Screening COc1ccc(-n2nc3ccc(NC(=O)/C=C\c4ccccc4)cc3n2)cc1 returned HePTP inhibitor 102.1*.
For c1ccc(CNc2ncnc3c2cnn3-c2ccccc2)cc1 the results were HePTP inhibitor 7.5, JNK3 inh 20.7*, HEK293 NFkB inh 16.2 and MMP13 inh -5.3.
COc1ccccc1NC(=O)COc1ccc(CO)cc1Cl was read as HePTP inhibitor -5.5, JNK3 inh 18.6*, HEK293 NFkB inh 6.9 and MMP13 inh 3.1.
For Cc1ccc(-c2cc(C(=O)NCCCN3CCOCC3)no2)cc1 the results were HePTP inhibitor 4.3, JNK3 inh 0.5, HEK293 NFkB inh 31.4 and MMP13 inh 3.9.
Cn1ncc2c(NCc3ccccc3)ncnc21 was read as HePTP inhibitor 4.2, JNK3 inh 18.2*, HEK293 NFkB inh 13.1 and MMP13 inh -1.0.
For COc1cccc(/C=N/NC(=O)/C(=C/c2ccc(N(C)C)cc2)NC(=O)c2ccccc2)c1O the results were HePTP inhibitor 5.3.
For COC(=O)c1[nH]c2c(c1C)C(=O)CC(c1ccccc1)C2 (centres undefined) the results were HePTP inhibitor -11.3, JNK3 inh 6.1, HEK293 NFkB inh 44.5* and MMP13 inh 1.4.
`COc1ccc(-n2cnc3cc(NC(C)=O)ccc32)cc1` gave HePTP inhibitor 0.8.
Screening Cc1nn(C(=O)c2ccc(Cl)cc2)c(C)c1Sc1ccc([N+](=O)[O-])cc1 returned HePTP inhibitor -13.2.
O=C(O)c1cc(N2C(=O)C=CC2=O)ccc1Cl was read as HePTP inhibitor 50.2*.
N#Cc1sc2nc3c(c(-c4ccco4)c2c1N)CCCC3 was read as HePTP inhibitor 5.6, JNK3 inh 17.4*, HEK293 NFkB inh 6.4 and MMP13 inh -0.6.
`O=C(O)C1CC(O)CN1C(=O)Oc1ccccc1` (centres undefined) gave HePTP inhibitor 104.7*.
COc1cc(C(=O)Nc2nc3ccc4ccccc4c3s2)cc(OC)c1OC was read as HePTP inhibitor -3.1.
For COc1c(Cl)ccc(Cl)c1C(=O)Nc1cccc(Br)c1 the results were HePTP inhibitor -0.2.
For N#Cc1ccc2c(c1)nc1c3cccc4cccc(c(=O)n21)c43 the results were HePTP inhibitor 64.8*.
For O=C(Nc1ccc(-c2nc3ccccc3s2)c(O)c1)c1ccc2c(c1)OCCO2 the results were HePTP inhibitor 67.9*.
CCCc1cc(=O)oc2cc(OC(C)C(C)=O)ccc12 (centres undefined) was read as HePTP inhibitor 4.8.
COC(=O)c1sccc1NC(=O)C1CC=CCC1C(=O)O (centres undefined) was read as HePTP inhibitor 3.9, JNK3 inh 28.4*, HEK293 NFkB inh 13.0 and MMP13 inh -3.6.
Screening COc1ccc(/C=N/OCC(=O)N=Nc2c(O)n(CN(C)C)c3ccc(Br)cc23)cc1 returned HePTP inhibitor 103.6*.
`COc1ccc(CCNC(=O)C(=O)Nc2cc(Cl)ccc2C)cc1` gave HePTP inhibitor -7.5.
O=C1NC(=S)N/C1=C/c1ccc(-c2cc([N+](=O)[O-])ccc2Cl)o1 was read as HePTP inhibitor 80.2*.
For CN(C)C1(c2cccs2)CS(=O)(=O)C1 the results were HePTP inhibitor 102.5*.
For CC1(C)C(c2ccccc2)=NC(c2ccccc2F)=[N+]1[O-] the results were HePTP inhibitor 12.0.
For O=C(/C=C/Nc1ccc([N+](=O)[O-])cc1Br)c1ccccc1 the results were HePTP inhibitor 6.2.
For NC(=O)c1c(NC(=O)/C=C/c2ccccc2Cl)sc2c1CCCC2 the results were HePTP inhibitor 4.9.
COc1ccccc1N(CC(=O)NC(C)c1ccccc1)S(=O)(=O)c1ccccc1 (centres undefined) was read as HePTP inhibitor 1.7.
For Cc1cc(I)c2c(c1)C1C=CCC1C(C(=O)O)N2 (centres undefined) the results were HePTP inhibitor 102.1*.
